According to ChEMBL document CHEMBL1148135, “Constituents of Chinese propolis and their antiproliferative activities” (J Nat Prod, 2002):
Structures can show the parent of a compound that is named as a salt. Calls of active or inactive are those of the source. The calls are words filed in the database; no cut-off is given here.

Key:
[1] = Antiproliferative activity against mouse B16-BL6 cells after 72 hrs by MTT assay; type: functional, cell-based; settings: B16-BL6, 72 h
How it was run: (§1)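 Cells kept in Eagle's MEM with 10% fetal calf serum. 2500 cells per well were left to attach for 24 h at 37 °C under 5% CO2, then given varying concentrations for 72 h. Samples were dissolved in DMSO and diluted in medium (DMSO <0.1%). After 2 h with MTT, formazan was read at 550 nm. EC50 was taken from the mean of four wells.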

[2] = system: HeLa; assay: Antiproliferative activity against human HeLa cells after 72 hrs by MTT assay; type: functional, cell-based; how it was run: as §1
[3] = system: HT-1080; assay: Antiproliferative activity against human HT1080 cells after 72 hrs by MTT assay; type: functional, cell-based; settings: HT-1080, 72 h; how it was run: as §1
[4] = system: A549; assay: Antiproliferative activity against human A549 cells after 72 hrs by MTT assay; type: functional, cell-based; settings: A549, 72 h; how it was run: as §1
[5] = Antiproliferative activity against mouse 26-L5 cells after 72 hrs by MTT assay; type: functional, cell-based
How it was run: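 Murine colon 26-L5 carcinoma cells kept in RPMI with 10% fetal calf serum. 2500 cells per well were left to attach for 24 h at 37 °C under 5% CO2, then exposed for 72 h to varying concentrations in medium, from a DMSO stock (<0.1% DMSO). MTT was added for 2 h and formazan read at 550 nm. EC50 was taken from the mean of four wells.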

[6] = DPPH radical scavenging activity after 30 mins; type: functional
How it was run: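 Samples in EtOH were vortexed with an equal volume of DPPH solution ([…] before mixing). Absorbance was read at 520 nm after 30 min.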

SMILES | EC50 [1] | EC50 [2] | EC50 [3] | EC50 [4] | EC50 [5] | Activity [6]
CC[C@H](C)C(=O)O[C@H]1C(=O)c2c(O)cc(O)cc2O[C@@H]1c1ccccc1 | 185 µM | 116 µM | 143 µM | 160 µM | 78.9 µM | –
O=c1cc(-c2ccccc2)oc2cc(O)c(C/C=C/c3ccccc3)c(O)c12 | > 270 µM | > 270 µM | > 270 µM | > 270 µM | > 270 µM | –
O=c1cc(-c2ccc(O)cc2)oc2cc(O)cc(O)c12 [APIGENIN] | 31.6 µM | 92.7 µM | 36.6 µM | 101 µM | 25 µM | –
O=C(/C=C/c1ccc(O)c(O)c1)OCc1ccccc1 [BENZYL CAFFEATE] | 9.78 µM | 2.33 µM | 9.74 µM | 35 µM | 1.01 µM | Active
COc1cc(/C=C/C(=O)OCc2ccccc2)ccc1O [BENZYL FERULATE] | 63.7 µM | 51.1 µM | 46.7 µM | 92.8 µM | 46.4 µM | –
O=C(/C=C/c1ccc(O)c(O)c1)OCCc1ccccc1 [CAFFEIC ACID PHENETHYL ESTER] | 6.79 µM | 2.36 µM | 9.5 µM | 27.9 µM | 0.3 µM | Active
O=c1cc(-c2ccccc2)oc2cc(O)cc(O)c12 [CHRYSIN] | 74.4 µM | 111 µM | 94.9 µM | 233 µM | 109 µM | –
COc1cccc2c1C(=O)c1c(O)c3c(c(O)c1C2=O)C[C@@](O)(C(=O)CO)C[C@@H]3O[C@H]1C[C@H](N)[C@H](O)[C@H](C)O1 [DOXORUBICIN HYDROCHLORIDE] | 0.11 µM | 0.02 µM | 0.02 µM | 0.04 µM | 0.02 µM | –
O=c1[nH]cc(F)c(=O)[nH]1 [FLUOROURACIL] | 1.23 µM | 0.23 µM | 1.38 µM | 3.61 µM | 0.31 µM | –
O=c1c(O)c(-c2ccccc2)oc2cc(O)cc(O)c12 [GALANGIN] | 26.8 µM | 79 µM | 35.7 µM | 93.6 µM | 19.2 µM | –
COc1ccc(/C=C/C(=O)O)cc1O [ISOFERULIC ACID] | > 515 µM | > 515 µM | > 515 µM | > 515 µM | > 515 µM | –
COc1cc(O)c2c(=O)c(O)c(-c3ccccc3)oc2c1 [IZALPININ] | > 350 µM | 106 µM | > 350 µM | > 350 µM | 30.3 µM | –
COc1ccc(/C=C/C(=O)O)cc1OC [O,O'-DIMETHYLCAFFEIC ACID] | > 480 µM | > 480 µM | > 480 µM | > 480 µM | > 480 µM | –
O=C1C[C@@H](c2ccccc2)Oc2cc(O)cc(O)c21 [PINOCEMBRIN] | 68 µM | 108 µM | 92.4 µM | 229 µM | 75.6 µM | –
COc1cc(O)c2c(c1)O[C@H](c1ccccc1)CC2=O [PINOSTROBIN] | 111 µM | 202 µM | 156 µM | > 370 µM | 128 µM | –
COc1cc(O)c2c(=O)cc(-c3ccccc3)oc2c1 [TECHTOCHRYSIN] | 226 µM | > 370 µM | 358 µM | > 370 µM | 273 µM | –
